{"source": "ChEMBL document CHEMBL4613263", "about": "“Optimization of Tetrahydroindazoles as Inhibitors of Human Dihydroorotate Dehydrogenase and Evaluation of Their Activity and In Vitro Metabolic Stability” (J Med Chem, 2020)", "key": {"[1]": {"target": "T1, Dihydroorotate dehydrogenase (quinone), mitochondrial (Homo sapiens, UniProt Q02127)", "T1 sequence (Q02127 whole entry)": "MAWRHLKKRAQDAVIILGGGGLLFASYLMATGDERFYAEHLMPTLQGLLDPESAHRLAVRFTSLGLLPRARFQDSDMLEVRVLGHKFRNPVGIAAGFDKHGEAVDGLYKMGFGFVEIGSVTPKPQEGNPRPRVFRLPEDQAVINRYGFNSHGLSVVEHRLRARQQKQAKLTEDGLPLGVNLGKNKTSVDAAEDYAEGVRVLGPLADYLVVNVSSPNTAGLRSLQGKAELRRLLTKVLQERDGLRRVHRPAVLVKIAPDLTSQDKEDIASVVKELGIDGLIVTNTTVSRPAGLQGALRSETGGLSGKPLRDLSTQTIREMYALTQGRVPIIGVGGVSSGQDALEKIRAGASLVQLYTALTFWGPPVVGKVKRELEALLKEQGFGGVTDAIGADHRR", "assay": "Inhibition of DHOH in human ARN8 cells assessed as increase in YOYO3 positive cells at 20 nM incubated for 48 hrs measured every 2 hrs by YOYO-3 staining based live cell imaging analysis", "how_it_was_run": "(§1)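 ARN8 cells seeded at 4×10^3 per well and left 24 h, then given 20 nM compound in medium containing 2 µM caspase-3/7 substrate and 0.3 µM YOYO-3 (0.2% DMSO). Where indicated, 100 µM uridine or 20 µM Z-VAD-FMK was added. Cells imaged every 2 h for 48.5 h in an IncuCyte. Positive-cell counts per mm² normalized to confluence %; mean ± SD of three technical replicates.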"}, "[2]": {"target": "T1, Dihydroorotate dehydrogenase (quinone), mitochondrial", "assay": "Inhibition of DHODH in human ARN8 cells assessed as induction of DNA damage by measuring increase in p53 phosphorylation at Ser15 at 20 nM incubated for 24 hrs by Western blot analysis", "assay_type": "cell-based", "how_it_was_run": "(§2)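 ARN8 cells seeded at 15×10^4 per well and left 24 h. Treated 24 h at 20 nM, or with etoposide at 20 µM for 1 h, with 100 µM uridine where indicated. Lysates made in LDS buffer and protein-normalized, then run on 4–15% gels and transferred to PVDF. Phospho-proteins blocked in BSA, others in milk; primary antibodies overnight at 4 °C, ECL detection. Loading judged by stain-free total protein.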"}, "[3]": {"target": "T1, Dihydroorotate dehydrogenase (quinone), mitochondrial", "assay": "Inhibition of DHODH in human ARN8 cells assessed as activation of p53-dependent transcription at 0.05 to 10 uM incubated for 16 hrs in presence of 100 uM […], uridine by CPRG assay", "assay_type": "cell-based", "how_it_was_run": "(§3)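 ARN8 cells carrying the RGCΔFos-LacZ p53 reporter seeded at 2×10^4 per well and left 24 h, then treated 16 h (0.1% DMSO final, ±100 µM uridine). Cells washed, lysed and frozen at −20 °C for at least 2 h. β-galactosidase measured with CPRG substrate at pH 7.5, read at 590 nm after 24 h. Result is fold change vs DMSO; mean ± SD of three technical replicates.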"}, "[4]": {"target": "T1, Dihydroorotate dehydrogenase (quinone), mitochondrial", "assay": "Inhibition of DHODH in human ARN8 cells assessed as induction of DNA damage by measuring increase in gammaH2AX level at 20 nM incubated for 24 hrs in presence of 100 uM […], uridine by Western blot analysis", "assay_type": "cell-based", "how_it_was_run": "as §2"}, "[5]": {"target": "T1, Dihydroorotate dehydrogenase (quinone), mitochondrial", "assay": "Inhibition of recombinant human DHODH using dihydroorotic acid as substrate in presence of 2 nM of DHODH by DCIP assay"}, "[6]": {"target": "T1, Dihydroorotate dehydrogenase (quinone), mitochondrial", "assay": "Inhibition of DHOH in human ARN8 cells assessed as cleaved PARP level at 20 nM incubated for 24 hrs treated with pan-caspase inhibitor, Z-VAD-FMK for 4.5 hrs prior to harvesting by Western blot analysis", "assay_type": "cell-based", "how_it_was_run": "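ARN8 cells treated 24 h at 20 nM, with 20 µM Z-VAD-FMK or vehicle added 4.5 h before harvest. Etoposide arm was 20 µM for 1 h alongside Z-VAD-FMK. Lysates normalized for protein and analysed by western blot for p53, p-Ser15 p53, γ-H2AX, H2AX and cleaved PARP (85 kDa) against stain-free total-protein loading.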"}, "[7]": {"target": "T1, Dihydroorotate dehydrogenase (quinone), mitochondrial", "assay": "Inhibition of DHODH in human ARN8 cells assessed as increase in p53 level at 20 nM incubated for 24 hrs by Western blot analysis", "assay_type": "cell-based", "how_it_was_run": "as §2"}, "[8]": {"assay": "Cytotoxicity against human HNDF cells assessed as reduction in cell viability incubated for 72 hrs by SRB assay", "assay_type": "cell-based", "details": "Homo sapiens, 72 h; read-out: IC50", "how_it_was_run": "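Human normal dermal fibroblasts seeded at 15×10^2 per well and left 24 h, then exposed to compound for 72 h with 0.1% DMSO final. Cells fixed with TCA at 4 °C for 1 h, stained with SRB, solubilized in 10 mM Tris and read at 490 nm. Values normalized to DMSO control. Tabulated means come only from experiments where IC50 fell below 10 000 nM.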"}, "[9]": {"target": "T1, Dihydroorotate dehydrogenase (quinone), mitochondrial", "assay": "Inhibition of DHOH in human ARN8 cells assessed as increase in YOYO3 positive cells at 20 nM incubated for 48 hrs in presence of 100 uM […], uridine measured every 2 hrs by YOYO-3 staining based live cell imaging analysis", "how_it_was_run": "as §1"}, "[10]": {"target": "T1, Dihydroorotate dehydrogenase (quinone), mitochondrial", "assay": "Inhibition of DHODH in human ARN8 cells assessed as increase in p53 level at 20 nM incubated for 24 hrs in presence of 100 uM […], uridine by Western blot analysis", "assay_type": "cell-based", "how_it_was_run": "as §2"}, "[11]": {"assay": "Kinetic aqueous solubility of compound in Prima HT solution at pH 7.4 incubated for 4 hrs by UV-spectrophotometry", "assay_type": "physicochemical", "details": "read-out: Kinetic_solubility", "how_it_was_run": "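20 mM DMSO stocks diluted 100× into Prima HT buffer at pH 7.4 and shaken 4 h at rt. Samples filtered through 0.22 µm, mixed 1:1 with isopropanol and scanned by UV from 190–400 nm against stock reference standards.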"}, "[12]": {"target": "T1, Dihydroorotate dehydrogenase (quinone), mitochondrial", "assay": "Inhibition of DHOH in human ARN8 cells assessed as increase in caspase 3/7 activity at 20 nM incubated for 48 hrs by live cell imaging analysis", "assay_type": "cell-based", "how_it_was_run": "as §1"}, "[13]": {"assay": "Metabolic stability in human liver microsomes assessed as half life at 1 uM incubated for 60 mins by LC-MS/MS analysis", "assay_type": "ADME, Microsome", "details": "liver microsomes", "how_it_was_run": "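Compound at 1 µM with 1.0 mg/mL human or mouse liver microsomes in 50 mM potassium phosphate pH 7.4, preincubated 5 min at 37 °C. Started with 1 mM NADPH (or blank buffer). Quenched with cold acetonitrile containing glipizide at 0, 5, 15, 30, 60 min. Parent loss tracked by LC-MS/MS in MRM mode; t½ = 0.693/k from slope of peak-area ratio versus time.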"}, "[14]": {"target": "T1, Dihydroorotate dehydrogenase (quinone), mitochondrial", "assay": "Inhibition of […] in human ARN8 cells assessed as increase in Bax protein expression at 20 nM incubated for 24 hrs in presence of pan-caspase inhibitor, Z-VAD-FMK by Western blot analysis", "assay_type": "cell-based"}, "[15]": {"target": "T1, Dihydroorotate dehydrogenase (quinone), mitochondrial", "assay": "Inhibition of […] in human ARN8 cells assessed as increase in Bax protein expression at 20 nM incubated for 24 hrs by Western blot analysis", "assay_type": "cell-based"}, "[16]": {"target": "T1, Dihydroorotate dehydrogenase (quinone), mitochondrial", "assay": "Inhibition of DHOH in human ARN8 cells assessed as increase in YOYO3 positive cells at 20 nM incubated for 48 hrs in presence of pan-caspase inhibitor, Z-VAD-FMK measured every 2 hrs by YOYO-3 staining based live cell imaging analysis", "how_it_was_run": "as §1"}, "[17]": {"target": "T1, Dihydroorotate dehydrogenase (quinone), mitochondrial", "assay": "Inhibition of DHODH in human ARN8 cells assessed as activation of p53-dependent transcription at 0.05 to 10 uM incubated for 16 hrs by CPRG assay", "assay_type": "cell-based", "how_it_was_run": "as §3"}, "[18]": {"target": "T1, Dihydroorotate dehydrogenase (quinone), mitochondrial", "assay": "Inhibition of DHODH in human ARN8 cells assessed as induction of DNA damage by measuring increase in gammaH2AX level at 20 nM incubated for 24 hrs by Western blot analysis", "assay_type": "cell-based", "how_it_was_run": "as §2"}, "[19]": {"assay": "Cytotoxicity against human HNDF cells assessed as reduction in cell viability incubated for 72 hrs in presence of 100 uM […], uridine by SRB assay", "assay_type": "cell-based", "how_it_was_run": "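Normal dermal fibroblasts seeded at 15×10^2 per well and left 24 h, then treated 72 h in medium with 0.1% DMSO final plus 100 µM uridine. Fixed with TCA, stained with 0.4% SRB, dye dissolved in Tris and read at 490 nm. Growth/viability given as % of DMSO control; mean ± SD of three technical replicates.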"}}, "note": "Calls of active or inactive are those of the source. The rule behind the calls is not given here."}
{"smiles": "O=C(N[C@@H]1CCCc2c1cnn2-c1ccccc1F)c1ncn2c1CCCC2", "values": [{"measurement": "inhibition", "setting": "[1]", "value": "Active"}, {"measurement": "inhibition", "setting": "[2]", "value": "Active"}, {"measurement": "inhibition", "setting": "[3]", "value": "inactive"}, {"measurement": "inhibition", "setting": "[4]", "value": "inactive"}, {"measurement": "IC50", "setting": "[5]", "value": 2.3, "unit": "nM"}, {"measurement": "inhibition", "setting": "[6]", "value": "inactive"}, {"measurement": "inhibition", "setting": "[7]", "value": "Active"}, {"measurement": "IC50", "setting": "[8]", "value": "> 10000", "unit": "nM"}, {"measurement": "inhibition", "setting": "[9]", "value": "inactive"}, {"measurement": "inhibition", "setting": "[10]", "value": "inactive"}, {"measurement": "solubility kinetic at 4 h", "setting": "[11]", "value": 74, "unit": "µM"}, {"measurement": "inhibition", "setting": "[12]", "value": "Active"}, {"measurement": "half-life at 1 µM", "setting": "[13]", "value": "> 1", "unit": "h"}, {"measurement": "inhibition", "setting": "[14]", "value": "Active"}, {"measurement": "inhibition", "setting": "[15]", "value": "Active"}, {"measurement": "inhibition", "setting": "[16]", "value": "inactive"}, {"measurement": "inhibition", "setting": "[17]", "value": "Active"}, {"measurement": "inhibition", "setting": "[18]", "value": "Active"}, {"measurement": "Activity", "setting": "[19]", "value": "Toxic"}]}
